ChEMBL document CHEMBL1153011, “Mechanism of unusual formation of 3-(5-phenyl-3H-[1,2,4]dithiazol-3-yl)chromen-4-ones and 4-oxo-4H-chromene-3-carbothioic acid N-phenylamides and their antimicrobial evaluation” (2009)
In brackets after ≈: the same amount, converted by molar mass. Activity calls are given as the source filed them. The rule behind the calls is not given here.

Tests used:
[1] = system: Shigella flexneri; assay: Antibacterial activity against Shigella flexneri MTCC 1457 at 2.5 x 10^-5 ug/ml after 24 hrs by disk diffusion assay; type: functional; conditions: MTCC 1457, 24 h, read-out: GI
How it was run: (§1)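 Disk diffusion. 100 µl of 4-h nutrient-broth cultures spread on Mueller Hinton agar. Compounds in DMSO (1/10) applied to 8 mm paper disks. After 24 h at 37 °C, growth-inhibition zone diameter measured. DMSO negative control; chloramphenicol and ciprofloxacin positive controls.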

[2] = system: Staphylococcus aureus; assay: Antibacterial activity against Staphylococcus aureus MTCC 740 at 2.5 x 10^-5 ug/ml after 24 hrs by disk diffusion assay; type: functional; conditions: MTCC 740, 24 h, read-out: GI; how it was run: as §1
[3] = system: Shigella flexneri; assay: Antibacterial activity against Shigella flexneri MTCC 1457 after overnight incubation by broth dilution method; type: functional
How it was run: (§2)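 Bacteria grown at 37 °C on nutrient agar. Compounds dissolved in DMSO (1/10) and tested in twofold serial dilutions in Mueller Hinton broth in tubes. Inoculum was a McFarland-standardized suspension, final 5 × 10^5 CFU/ml, with growth and sterility control tubes. Incubation overnight at 37 °C. MIC read by OD600 as the lowest concentration with no turbidity. DMSO negative control; chloramphenicol and ciprofloxacin positive controls.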

[4] = system: Pseudomonas aeruginosa; assay: Antibacterial activity against Pseudomonas aeruginosa MTCC 741 at 5 x 10^-5 ug/ml after 24 hrs by disk diffusion assay; type: functional, organism-based; how it was run: as §1
[5] = system: Staphylococcus aureus; assay: Antibacterial activity against Staphylococcus aureus MTCC 740 at 1 x 10^-4 ug/ml after 24 hrs by disk diffusion assay; type: functional; conditions: MTCC 740, 24 h, read-out: GI; how it was run: as §1
[6] = system: Staphylococcus aureus; assay: Antibacterial activity against Staphylococcus aureus MTCC 740 after overnight incubation by broth dilution method; type: functional; how it was run: as §2
[7] = system: Candida tropicalis; assay: Antifungal activity against Candida tropicalis MTCC 230 after 24 to 72 hrs by broth dilution method; type: functional
How it was run: (§3)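 Fungi grown at 25 °C on Sabouraud dextrose agar. Compounds dissolved in DMSO (1/10) and tested at several concentrations in Sabouraud dextrose broth in tubes. Conidial suspension at final 1 × 10^5 CFU/ml, with growth and sterility control tubes. […] DMSO negative control; fluconazole positive control.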

[8] = system: Escherichia coli; assay: Antibacterial activity against Escherichia coli MTCC 119 at 2.5 x 10^-5 ug/ml after 24 hrs by disk diffusion assay; type: functional; conditions: MTCC 119, 24 h, read-out: GI; how it was run: as §1
[9] = system: Pseudomonas aeruginosa; assay: Antibacterial activity against Pseudomonas aeruginosa MTCC 741 at 1 x 10^-4 ug/ml after 24 hrs by disk diffusion assay; type: functional, organism-based; how it was run: as §1
[10] = system: Shigella flexneri; assay: Antibacterial activity against Shigella flexneri MTCC 1457 at 5 x 10^-5 ug/ml after 24 hrs by disk diffusion assay; type: functional; conditions: MTCC 1457, 24 h, read-out: GI; how it was run: as §1
[11] = system: Pseudomonas aeruginosa; assay: Antibacterial activity against Pseudomonas aeruginosa MTCC 741 at 2.5 x 10^-5 ug/ml after 24 hrs by disk diffusion assay; type: functional, organism-based; how it was run: as §1
[12] = system: Aspergillus niger; assay: Antifungal activity against Aspergillus niger MTCC 281 after 24 to 72 hrs by broth dilution method; type: functional; how it was run: as §3
[13] = system: Escherichia coli; assay: Antibacterial activity against Escherichia coli MTCC 119 at 1 x 10^-4 ug/ml after 24 hrs by disk diffusion assay; type: functional; conditions: MTCC 119, 24 h, read-out: GI; how it was run: as §1
[14] = system: Shigella flexneri; assay: Antibacterial activity against Shigella flexneri MTCC 1457 at 1 x 10^-4 ug/ml after 24 hrs by disk diffusion assay; type: functional; conditions: MTCC 1457, 24 h, read-out: GI; how it was run: as §1
[15] = system: Pseudomonas aeruginosa; assay: Antibacterial activity against Pseudomonas aeruginosa MTCC 741 after overnight incubation by broth dilution method; type: functional; how it was run: as §2
[16] = system: Geotrichum candidum; assay: Antifungal activity against Geotrichum candidum MTCC 3993 after 24 to 72 hrs by broth dilution method; type: functional; how it was run: as §3
[17] = system: Escherichia coli; assay: Antibacterial activity against Escherichia coli MTCC 119 at 5 x 10^-5 ug/ml after 24 hrs by disk diffusion assay; type: functional; conditions: MTCC 119, 24 h, read-out: GI; how it was run: as §1
[18] = system: Candida albicans; assay: Antifungal activity against Candida albicans MTCC 227 after 24 to 72 hrs by broth dilution method; type: functional; how it was run: as §3
[19] = system: Escherichia coli; assay: Antibacterial activity against Escherichia coli MTCC 119 after overnight incubation by broth dilution method; type: functional; how it was run: as §2
[20] = system: Staphylococcus aureus; assay: Antibacterial activity against Staphylococcus aureus MTCC 740 at 5 x 10^-5 ug/ml after 24 hrs by disk diffusion assay; type: functional; conditions: MTCC 740, 24 h, read-out: GI; how it was run: as §1

| SMILES | inhibition of growth at 25 pg/mL [1] [%] | inhibition of growth at 25 pg/mL [2] [%] | MIC [3] [µg/mL] | growth inhibition (GI) [4] | inhibition of growth at 0.0001 µg/mL [5] [%] | MIC [6] [µg/mL] | MIC [7] [µg/mL] | inhibition of growth at 25 pg/mL [8] [%] | growth inhibition (GI) [9] | inhibition of growth at 50 pg/mL [10] [%] | growth inhibition (GI) [11] | MIC [12] [µg/mL] | inhibition of growth at 0.0001 µg/mL [13] [%] | inhibition of growth at 0.0001 µg/mL [14] [%] | MIC [15] | MIC [16] [µg/mL] | inhibition of growth at 50 pg/mL [17] [%] | MIC [18] [µg/mL] | MIC [19] [µg/mL] | inhibition of growth at 50 pg/mL [20] [%] |
| --- | --- | --- | --- | --- | --- | --- | --- | --- | --- | --- | --- | --- | --- | --- | --- | --- | --- | --- | --- | --- |
| O=c1c(C2N=C(c3ccccc3)SS2)coc2ccccc12 (centres undefined) | 44.3 | 30.2 | 58 (≈ 178 µM) | inactive | 100 | 68 (≈ 209 µM) | 40 (≈ 123 µM) | 24.8 | inactive | 85.5 | inactive | 90 (≈ 277 µM) | 100 | 100 | inactive | 32 (≈ 98.3 µM) | 56.7 | 30 (≈ 92.2 µM) | 88 (≈ 270 µM) | 73.9 |
| O=c1c(C(=S)Nc2ccccc2)coc2cc(Cl)c(Cl)cc12 | 8.82 | 3.78 | 62 (≈ 177 µM) | inactive | 100 | 55 (≈ 157 µM) |  | 20.4 | inactive | 60.9 | inactive |  | 100 | 100 | inactive |  | 78.3 | 75 (≈ 214 µM) | 64 (≈ 183 µM) | 90.9 |
| O=c1c(C2N=C(c3ccccc3)SS2)coc2cc(Cl)c(F)cc12 (centres undefined) | 48.3 | 32.9 | 52 (≈ 138 µM) | inactive | 100 | 72 (≈ 191 µM) | 28 (≈ 74.1 µM) |  | inactive | 98.5 | inactive | 90 (≈ 238 µM) | 30.5 | 100 | inactive | 5 (≈ 13.2 µM) | 14 | 40 (≈ 106 µM) | 350 (≈ 926 µM) | 68.7 |
| Cc1ccc2occ(C3N=C(c4ccccc4)SS3)c(=O)c2c1 (centres undefined) | 21 | 35 | 82 (≈ 242 µM) | inactive | 100 | 54 (≈ 159 µM) | 52 (≈ 153 µM) |  | inactive | 60.9 | inactive | 150 (≈ 442 µM) | 72.5 | 100 | inactive | 95 (≈ 280 µM) | 30 | 60 (≈ 177 µM) | 132 (≈ 389 µM) | 92.7 |
| O=c1c(C2N=C(c3ccccc3)SS2)coc2ccc(Cl)cc12 (centres undefined) | 27.3 | 26.4 | 90 (≈ 250 µM) | inactive | 100 | 98 (≈ 272 µM) | 28 (≈ 77.8 µM) | 22 | inactive | 55.8 | inactive | 125 (≈ 347 µM) | 100 | 100 | inactive | 30 (≈ 83.4 µM) | 49.6 | 28 (≈ 77.8 µM) | 100 (≈ 278 µM) | 51.5 |
| O=C(O)c1cn(C2CC2)c2cc(N3CCNCC3)c(F)cc2c1=O [CIPROFLOXACIN] |  |  | 1.4 (≈ 4.23 µM) |  |  | 0.9 (≈ 2.72 µM) |  |  |  |  |  |  |  |  | 1.8 µg/mL (≈ 5.43 µM) |  |  |  | 1.2 (≈ 3.62 µM) |  |
